Results reported in publication PMC11904481 (ESMO Open, 2025).
Like-named read-outs stand apart in the source and are kept apart here.

Experiments:
[1] = tested on: patients with locally advanced unresectable or metastatic, relapsed and/or refractory nonhematological malignancies; assay: Phase I dose escalation: MTD / DLT determination; format: in vivo, human
Method in brief: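 I.v. test compound started at 0.45 mg/kg weekly in 28-day cycles (1 h infusion). Accelerated titration used single-patient cohorts with 100% increments up to 3.6 mg/kg, then 3 + 3 cohorts above 3.6 mg/kg. Schedule 2: weekly, 4 h infusion (minimum 2 h). Schedule 3: days 1, 4, 8 (later also 11, 15) of 21-day cycles, ≥4 h infusion, ≥6 h for doses >9.6 mg/kg. MTD/RP2D derived from DLTs.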

[2] = tested on: models of head and neck SCC; conditions: cited from earlier work
[3] = Phase I plasma pharmacokinetics; format: in vivo, human
ERK1/2 kinase = conditions: read-out: enzymatic IC50; cited from earlier work
ERK1/2 = conditions: cell lines; cited from earlier work
[4] = tested on: patient-derived xenograft (PDX) models of esophageal squamous cell carcinoma; conditions: cited from earlier work
[5] = tested on: patients with locally advanced unresectable or metastatic, relapsed and/or refractory nonhematological malignancies; assay: Phase I clinical activity; format: in vivo, human
Method in brief: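 Open-label multicenter dose escalation in adults with MAPK-altered or 11q-AMP solid tumors. The test compound was given i.v. on three schedules: weekly per 28-day cycle at 0.45-5.4 mg/kg (1-2 h infusion) or 4.8-9.6 mg/kg (4 h); or on days 1, 4, 8 (±11, 15) per 21-day cycle at 3.6-11.3 mg/kg. Investigator assessed response by RECIST v1.1. Evaluable patients had ≥1 dose plus baseline and ≥1 post-treatment tumor assessment.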

[6] = target: human ether-a-go-go-related gene (hERG) potassium channel (Homo sapiens, UniProt Q12809); assay: hERG potassium channel inhibition; format: biochemical
Chain of human ether-a-go-go-related gene (hERG) potassium channel (Q12809 whole entry): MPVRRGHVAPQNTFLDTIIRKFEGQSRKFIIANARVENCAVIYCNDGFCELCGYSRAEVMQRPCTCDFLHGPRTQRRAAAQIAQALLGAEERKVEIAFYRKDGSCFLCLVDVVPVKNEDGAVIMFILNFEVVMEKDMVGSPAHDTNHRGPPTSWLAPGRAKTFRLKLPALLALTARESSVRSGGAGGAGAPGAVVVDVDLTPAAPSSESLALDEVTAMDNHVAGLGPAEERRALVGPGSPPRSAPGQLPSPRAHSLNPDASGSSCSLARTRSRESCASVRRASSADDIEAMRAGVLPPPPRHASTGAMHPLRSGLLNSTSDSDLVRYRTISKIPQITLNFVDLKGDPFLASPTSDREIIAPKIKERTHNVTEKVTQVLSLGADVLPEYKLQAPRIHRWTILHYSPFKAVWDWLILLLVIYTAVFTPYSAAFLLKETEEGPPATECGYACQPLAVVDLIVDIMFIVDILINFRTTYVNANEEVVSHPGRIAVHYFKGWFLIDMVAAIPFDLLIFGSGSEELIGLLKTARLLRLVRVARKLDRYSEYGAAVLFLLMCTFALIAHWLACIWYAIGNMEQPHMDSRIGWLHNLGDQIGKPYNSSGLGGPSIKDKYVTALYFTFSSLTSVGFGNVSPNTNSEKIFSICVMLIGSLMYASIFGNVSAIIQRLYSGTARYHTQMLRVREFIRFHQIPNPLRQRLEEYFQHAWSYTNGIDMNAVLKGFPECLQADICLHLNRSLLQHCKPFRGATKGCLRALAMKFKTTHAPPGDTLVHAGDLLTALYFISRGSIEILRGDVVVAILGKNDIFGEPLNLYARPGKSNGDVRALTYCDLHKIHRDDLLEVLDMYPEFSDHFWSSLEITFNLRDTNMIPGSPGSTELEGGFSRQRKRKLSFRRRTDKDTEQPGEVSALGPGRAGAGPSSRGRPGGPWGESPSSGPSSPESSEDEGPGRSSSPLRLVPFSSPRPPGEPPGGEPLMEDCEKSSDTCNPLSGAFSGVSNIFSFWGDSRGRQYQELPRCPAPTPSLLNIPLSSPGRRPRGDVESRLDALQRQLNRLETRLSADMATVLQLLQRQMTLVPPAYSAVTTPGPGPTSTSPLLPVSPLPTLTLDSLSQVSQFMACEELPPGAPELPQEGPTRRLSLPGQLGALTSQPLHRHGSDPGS

[7] = 11q13-amplified (11q-AMP) PDX models of esophageal SCC
[8] = 11q13WT PDX models of esophageal SCC

Q: With O=C1Nc2cc3[nH]nc(-c4ccncc4)c3cc2CN1Cc1ccccc1 [KO-947] as the compound, how does the “recommended dose (RP2D)” value ([1]; i.v. days 1, 4, 8, 11, and 15 every 21 days, ≥4-hour infusion) read?
A: 8.5 mg/kg

Q: What about the “patients who experienced DLTs” value ([1]; schedule 1 cohort 5, 5.4 mg/kg, grade 3 QTc prolongation and grade 3 retinopathy) of the same compound?
A: 2/6

Q: And the DLTs ([1]; schedule 1 cohorts 1-4 (0.45-3.6 mg/kg), six patients)?
A: no DLTs

Q: What about the maximum administered dose ([1]; schedule 2, once weekly, 28-day cycle, 4-hour infusion) of the same compound?
A: 9.6 mg/kg

Q: And the DLTs ([1]; schedule 2 cohort 9 (9.6 mg/kg), two patients of six)?
A: DLT of QTc prolongation

Q: What about the DLTs ([1]; schedule 2 cohorts 5-8 (4.8-7.2 mg/kg)) of the same compound?
A: no DLTs

Q: What about the maximum administered dose ([1]; schedule 3, 21-day cycle) of the same compound?
A: 11.3 mg/kg

Q: What about the DLTs ([1]; schedule 3 cohort 3, 6.4 mg/kg) of the same compound?
A: One DLT of hypotension

Q: And the DLTs ([1]; schedule 3 cohort 4 (8.5 mg/kg, n = 3))?
A: No DLTs

Q: What about the DLTs ([1]; schedule 3 cohort 5 (11.3 mg/kg), one patient of six) of the same compound?
A: DLT of an infusion-related reaction

Q: What about the DLTs ([1]; schedule 3 cohorts 1 or 2 (3.6-4.8 mg/kg), six patients) of the same compound?
A: no DLTs

Q: And the antitumor response ([2]; 11q-AMP models of head and neck cancer)?
A: Complete responses and tumor regression

Q: What about the overall response rate ([2]; mouse models of head and neck SCC with 11q-AMP) of the same compound?
A: 56%

Q: And the overall response rate ([2]; mouse models of head and neck SCC, 11q13WT)?
A: 9%

Q: And the plasma concentration ([3]; 11.3 mg/kg, cohort 5 of schedule 3, 6-hour infusion, held for ∼4 hours)?
A: ~3600 ng/mL

Q: And the “dose proportionality of exposure, slope” value ([3]; after a single dose, noncompartmental analysis)?
A: 1.2

Q: And the accumulation ([3]; all dosing schedules)?
A: None to minimal accumulation

Q: What about the half-life ([3]; human, plasma, intravenous) of the same compound?
A: 6.5 to 24 h

Q: What about the half-life ([3]; human, plasma, intravenous, 3.6 mg/kg) of the same compound?
A: ~6.65 h

Q: And the Cmax ([3]; human, plasma, intravenous, 3.6 mg/kg, highest Cmax, 1-hour infusion)?
A: 3630 ng/mL

Q: And the Vd ([3]; in vivo)?
A: moderate

Q: What about the “plasma CL” value ([3]; in vivo) of the same compound?
A: moderate

Q: And the “time at which Cmax was achieved (near the end of the infusion)” value ([3]; schedules 2 and 3)?
A: ~4 h

Q: What about the IC50 (ERK1/2 kinase) of the same compound?
A: 10 nM

Q: What about the “inhibition of signaling following washout” value (ERK1/2) of the same compound?
A: > 4 h

Q: And the disease control rate [4, 7]?
A: 77%

Q: And the overall response rate [4, 7]?
A: 51%

Q: What about the disease control rate [4, 8] of the same compound?
A: 21%

Q: And the overall response rate [4, 8]?
A: 3%

Q: What about the best overall response ([5]; all schedules) of the same compound?
A: stable disease

Q: And the “complete or partial responses” value ([5]; all schedules)?
A: No complete or partial responses

Q: And the “patients discontinued owing to disease progression” value ([5]; schedule 3)?
A: 67%

Q: And the “stable disease as best overall response” value ([5]; schedule 3)?
A: 37%

Q: And the “stable disease as best overall response” value ([5]; schedules 1 and 2)?
A: 15%

Q: And the IC50 [6]?
A: 4400 nM

Q: And the “mean free Cmax relative to hERG IC50” value ([6]; overall study)?
A: about one-tenth
